Env fusion inh – inhibitors of HIV-1 Env-driven cell-cell fusion, primary screen, HeLa-JRFL effector, CEM21 target cells, luciferase. inhibition, % at 12.3 µM. actives 1.1% (n = 360,000);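 active = mean replicate inhibition score of at least 50 and every replicate individually at or above 50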;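 also: 0% = plate neutral controls and 100% = maraviroc near 300 nM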
FN deposit inh – inhibitors of fibronectin matrix deposition, primary screen, AH1F cells, Alexa488-fibronectin fluorescence, plate reader. actives 0.086% (n = 350,000). inhibition, % at 12.6 µM. AH1F fibroblasts, overnight. AID 743247, 2014;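 active = mean inhibition across replicates of 30% or more, regardless of how many single replicates reach that level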;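 also: positive control wells lacked labelled fibronectin entirely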
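Material: AH1F fibroblast monolayer depositing Alexa488-labelled fibronectin into matrix / Amount: 10000 AH1F cells per well / Signal: fluorescence 485/525 nm / Medium: DMEM, 2% serum / Compound: single dose, pinned / Incubation: 1 h cell adhesion before compound, then overnight fibronectin incubation / Reagent: Alexa488-FN, 24 nM final / Read-out: inhibition of fibronectin deposition signal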
rRNA inh HTS – reduced GFP signal of wild-type E. coli, primary screen, bacterial rRNA inhibitor project, GFP/RFP fluorescence, OD600, single point | E. coli WT GFP vs humanized-ribosome RFP mutants, 24 h; active compounds read low; DMSO median 0, no signal -100 | GFP signal change (wild-type ribosome), % (concentration not given with the values) | actives 1.6% (n = 350,000) | AID 720706, 2013;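 active = significant combined selectivity score with lowered wild-type GFP, culture density cut under 30%, mutant RFP and density less affected; inactive = any of these conditions unmet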
PGC1a acetyl inh – inhibitors of PGC1a acetylation signal, primary screen, cell-based, U2OS, AlphaScreen, inhibitor mode | AlphaScreen anti-acetyl-lysine; with virally co-expressed GCN5 acetyltransferase | inhibition, % at 15.6 µM | actives 0.17% (n = 350,000) | AID 651687, 2012;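 active = every replicate shows inhibition of at least 40%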;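 also: 0% = neutral control wells and 100% = positive control wells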
PglD DTNB – C. jejuni PglD acetyltransferase inhibitors, primary screen, biochemical, DTNB colorimetric, single point; UDP-N-acetylbacillosamine N-acetyltransferase PglD (Campylobacter jejuni); purified PglD enzyme, DTNB colorimetric CoA detection; inhibition, % at 12.5 µM; actives 0.098% (n = 360,000); in the data active = inhibition above about 16%, passing the limit was not always enough
DENV2 CPE rescue – inhibitors of DENV2 cytopathic effect, primary screen, cell-based, plate reader, single concentration; DENV2-infected cells, cytopathic effect rescue; CPE inhibition, % at 9.99 µM; actives 1.7% (n = 350,000); AID 651640, 2012; in the data active = CPE inhibition above about 20%, passing the limit was not always enough; tested in BHK-21 cells;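 also: 0% = median of neutral control wells and 100% = median of positive control wells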
The depositor's hits bear a star; ! = not active in a repeat; [ ] = remark or other dose. In the library only some 3.5% were active in any assay of this set; here they are far more common.

C[C@H]1CN([C@@H](C)CO)C(=O)Cc2cc(NS(=O)(=O)c3cccs3)ccc2O[C@@H]1CN(C)S(C)(=O)=O was read as Env fusion inh 3[16.7 µM], rRNA inh HTS 2, PGC1a acetyl inh 4, PglD DTNB -3 and DENV2 CPE rescue 16.
`Cc1noc(C)c1S(=O)(=O)Nc1ccc2c(c1)C(=O)N([C@H](C)CO)C[C@@H](C)[C@H](CN(C)C(=O)Nc1ccccc1)O2` gave Env fusion inh -54[16.7 µM], rRNA inh HTS 2, PGC1a acetyl inh -1, PglD DTNB -2 and DENV2 CPE rescue -11.
O=C(C[C@@H]1CC[C@@H](NC(=O)Nc2ccc3c(c2)OCO3)[C@@H](CO)O1)NCc1ccc2c(c1)OCO2 was read as Env fusion inh 19[16.7 µM], rRNA inh HTS 2, PGC1a acetyl inh 2, PglD DTNB -3 and DENV2 CPE rescue 29*.
`CCC(=O)N1CC(=O)N2[C@@H](CO)[C@H](c3ccc(C#CCc4ccccc4)cc3)[C@@H]2C1` gave rRNA inh HTS 1, PGC1a acetyl inh -17 and DENV2 CPE rescue -5.
For C=CCOC(=O)C(=O)/C=C/c1ccc(F)cc1 the results were Env fusion inh -24[16.7 µM], PGC1a acetyl inh 3 and DENV2 CPE rescue 1.
Screening C[C@@H]1CCCCO[C@@H](CN(C)C(=O)Cc2ccccc2)[C@@H](C)CN([C@H](C)CO)C(=O)c2cc(NS(=O)(=O)c3ccc(Cl)cc3)ccc2O1 returned Env fusion inh 5[16.7 µM], FN deposit inh 4, rRNA inh HTS 4, PGC1a acetyl inh -2, PglD DTNB -1 and DENV2 CPE rescue 25*.
O=C(c1cccc(S(=O)(=O)N2CCN(c3ccccc3)CC2)c1)N1CCCC(C(F)(F)F)C1 (stereo not given) was read as Env fusion inh 71*, FN deposit inh 1, rRNA inh HTS -6, PGC1a acetyl inh 0, PglD DTNB -8 and DENV2 CPE rescue -14.
`S=C(c1cn(Cc2ccccc2)c2ccccc12)N1CCOCC1` gave Env fusion inh -2, FN deposit inh 6, rRNA inh HTS -29*, PGC1a acetyl inh 1 and DENV2 CPE rescue -5.
`CCOC(=O)c1c(CS(=O)(=O)c2ccccc2)n(C)c2cc(Br)c(O)cc12` gave Env fusion inh 31, FN deposit inh 2, rRNA inh HTS -19*, PGC1a acetyl inh -20, PglD DTNB -13 and DENV2 CPE rescue 5.
`CO[C@@H]1CN(C)C(=O)c2ccc(NC(=O)C3CC3)cc2OC[C@H](C)N(C(=O)c2ccccc2F)C[C@@H]1C` gave Env fusion inh -38[16.7 µM], FN deposit inh -4, rRNA inh HTS -2 and PGC1a acetyl inh -5.
C[C@H](CO)N1C[C@H](C)[C@H](CN(C)C(=O)Cc2ccccc2)OCCCC[C@H](C)Oc2ccc(NC(=O)c3ccncc3)cc2C1=O was read as Env fusion inh 8[16.7 µM], rRNA inh HTS -5, PGC1a acetyl inh 6, PglD DTNB -1 and DENV2 CPE rescue 4.
`CCCC(=O)Nc1ccc2c(c1)OC[C@@H](C)N(Cc1cc(F)ccc1F)C[C@@H](C)[C@H](OC)CN(C)C2=O` gave Env fusion inh 10[16.7 µM], FN deposit inh -10, rRNA inh HTS -4, PGC1a acetyl inh -13 and PglD DTNB 1.
`CN(Cc1ccco1)C(=O)Cn1ncc2c([nH]c3ccccc32)c1=O` gave Env fusion inh 9, FN deposit inh -3, rRNA inh HTS -1, PGC1a acetyl inh -8, PglD DTNB -4 and DENV2 CPE rescue 20.
